KLK7 zymogen act: proKLK7 zymogen activators, primary screen, biochemical, fluorescence intensity; Kallikrein-7 (Homo sapiens), P49862; purified proKLK7, EDANS-DABCYL substrate fluorescence; 100% is mature enzyme control, 0% vehicle; activation, % at 7 µM; hit rate 0.9% among 370,000;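 active means activation above the mean of all tested compounds plus 3 SD, computed per campaign excluding outliers beyond control limits, cut at about 13% in these data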
Target sequence (P49862 whole entry, looked up): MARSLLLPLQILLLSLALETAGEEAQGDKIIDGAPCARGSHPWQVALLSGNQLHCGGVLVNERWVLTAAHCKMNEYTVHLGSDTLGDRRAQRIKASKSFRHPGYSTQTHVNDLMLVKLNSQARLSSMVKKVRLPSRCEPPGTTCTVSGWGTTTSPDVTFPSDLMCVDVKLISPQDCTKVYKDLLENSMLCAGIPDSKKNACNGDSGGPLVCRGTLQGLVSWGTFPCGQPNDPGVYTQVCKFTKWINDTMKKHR
procasp3 activ: activators of human procaspase-3 D3A mutant, primary screen, biochemical, absorbance, PC-3 D3A mutant, single concentration; Caspase-3 (Homo sapiens), P42574; recombinant procaspase-3 D3A, Ac-DEVD-pNA absorbance 405 nm; activation, % at 8.5 µM; hit rate 0.11% among 330,000;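 active means activation above the mean of all tested compounds plus 3 SD, cut at about 21% in these data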;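 further: 0% = DMSO alone and 100% = DMSO wells spiked with extra 5 µM PC-3 D3A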
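material = Procaspase-3 D3A mutant | probe or stimulus = Ac-DEVD-pNA | compound = single dose, 8.5 µM nominal compound, 0.8% DMSO | timing = 1 h preincubation, 2 h reaction | measured by = 405 nm absorbance of p-nitroaniline, reads at 0 and 120 min | benchmarks = DMSO-only low control, 5 µM PC-3 D3A high control | repeats = singlicate, each compound tested once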
procasp7 counter: procaspase-7 activators, primary screen, counter-screen for procaspase-3 activator project, biochemical, absorbance, HTS, human; recombinant procaspase-7, Ac-DEVD-pNA absorbance 405 nm; D23A/D198A/D206A triple mutant, cannot self-cleave; scale: DMSO 0, 5 µM enzyme 100; activation, % at 8.5 µM; hit rate 0.093% among 330,000; AID 463210, 2010;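 active means percent activation above the screen-wide mean plus 3 SD, cut at about 25% in these data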
Target sequence (P55210 whole entry D23A/D198A/D206A): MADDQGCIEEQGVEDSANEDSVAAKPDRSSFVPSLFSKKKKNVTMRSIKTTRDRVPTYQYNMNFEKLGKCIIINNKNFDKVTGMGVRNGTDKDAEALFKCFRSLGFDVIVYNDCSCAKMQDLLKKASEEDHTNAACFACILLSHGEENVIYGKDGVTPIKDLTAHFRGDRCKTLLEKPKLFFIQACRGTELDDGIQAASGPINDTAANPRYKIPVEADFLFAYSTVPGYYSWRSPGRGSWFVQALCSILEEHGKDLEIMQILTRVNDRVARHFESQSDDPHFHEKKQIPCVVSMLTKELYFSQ
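System: Procaspase-7 triple mutant (PC-7 D3A); measure: % activation from two-timepoint absorbance difference, scaled to controls; times: 1 h compound preincubation, 2 h substrate cleavage, 25 °C; also added: Ac-DEVD-pNA substrate, 400 µM as added; measured by: Epi-absorbance of released pNA at 405 nm, two timepoints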
Neddyl block: inhibitors of cullin neddylation, primary screen, biochemical, TR-FRET, uHTS, NAE and Ubc12 | NEDD8-conjugating enzyme Ubc12 (Homo sapiens) + NEDD8-activating enzyme E1 regulatory … | AID 651699, 2012 | hit rate 0.58% among 360,000 | calls only at 25 µM; in the data active means inhibition above about 36%
proCasp7 act trip: procaspase-7 activators, counter-screen for procaspase-3 activator project, biochemical, absorbance, triplicate, human; activation, % at 8.5 µM; 210 tested, under 10 active; shares compounds with procasp3 activ; recombinant procaspase-7, Ac-DEVD-pNA absorbance; asp23/198/206-to-Ala mutant, cannot self-cleave; AID 488941, 2010;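 active means mean activation above a set limit taken from an earlier procaspase-7 screen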;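 further: 0% = DMSO wells and 100% = DMSO plus 5 µM procaspase-7 enzyme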
proCasp3 confirm: activators of human procaspase-3 D3A mutant, confirmation, biochemical, absorbance, PC-3 D3A mutant, triplicate; shares compounds with procasp3 activ; recombinant PC-3 D3A, Ac-DEVD-pNA absorbance 405 nm; 100% is higher-enzyme control; activation, % at 8.5 µM; hit rate 10% among 210;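 active means mean activation above a set limit carried over from the earlier primary screen, cut at about 22% in these data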
* hit, by the source's call; i = inactive; · = no result given; + = active, no number. Rows were chosen to be rich in hits. Some 1.6% of all compounds tested hit in one or more screens of this group.

SMILES	KLK7 zymogen act	procasp3 activ	procasp7 counter	Neddyl block	others
O=C(NNC(=O)c1cc([N+](=O)[O-])ccc1Cl)c1cccs1	-1	13	20	i
FC(F)(F)c1ccccc1NC(=S)OC1CCC12CCC(c1ccccc1)CC2 (stereo not given)	1	·	·	·
Cc1cccc(C)c1NC(=O)CNC(=O)CNC(=O)c1ccc2c(c1)OCO2	0	1	7	i
C=CC[C@@]1(c2ccccc2)Oc2ccccc2-c2nc3ccccc3nc21	-15	·	·	·
C=CCNC(=O)C1CCN(c2cncnc2)CC1	0	·	·	·
CC12CCC(C(=O)N/N=C/c3ccc(O)cc3)(OC1=O)C2(C)C (stereo not given)	-2	-4	2	i
CCOC(=O)[C@]12CCCC3=C1N(CCC3)C(=O)[C@@H](CC(=O)NCCC(C)C)C2	0	·	·	·
CCc1cc2c(CN(C)Cc3ccccc3F)cc(=O)oc2cc1O	-119	46*	21	·	proCasp7 act trip=-22;proCasp3 confirm=-16
Cc1ccc(S(=O)(=O)c2cc3ccccc3nc2N)cc1	3	24*	2	·	proCasp7 act trip=7;proCasp3 confirm=-1
Cc1cccc2c(N)c3c(nc12)N(C)CC3	2	2	2	i
O=C(Cc1c(O)c2ccccc2[nH]c1=O)NC1CCCCCCC1	4	22*	-7	i	proCasp7 act trip=0;proCasp3 confirm=7
CCCCCOc1ccc(NC2=CC(=O)CCC2)cc1	-3	24*	21	i	proCasp7 act trip=0;proCasp3 confirm=4
c1cc2c(cc1C1CCCCC1)c1c3n2CCN=C3CCC1	2	-9	-17	i
Cc1cc2nc(-c3ccccc3)cc(=O)n2[nH]1	-34	23*	3	·	proCasp7 act trip=0;proCasp3 confirm=3
O=C(/C=C/c1cccs1)Nc1cccc(NC(=O)/C=C/c2cccs2)n1	-93	14	3	i
Cc1ccc(C(=O)N2CC(C)OC(C)C2)cc1[N+](=O)[O-] (stereo not given)	0	2	1	i
N#Cc1ccc(S(=O)(=O)N2CCC(C(=O)Nc3cccc(C(=O)NC4CC4)c3)CC2)cc1	0	4	9	i
CC(C)OC(=O)CSc1ncnc2c1cnn2Cc1ccccc1	0	129*	1	i	proCasp7 act trip=2;proCasp3 confirm=1
CN1C(=O)c2cccc3c(S(=O)(=O)Nc4ccc(O)c(C(=O)O)c4)ccc1c23	2	1	7	i
Cc1ccccc1CN1CCCCC(NC(=O)C2CCCC2)C1=O (stereo not given)	1	·	·	·
Cc1ccc2cc(C#N)c(NCCNC(=O)C3CC3)nc2c1C	1	23*	21	·	proCasp7 act trip=-23;proCasp3 confirm=-13
Cc1sc(NC(=O)CCCC(=O)O)c(C#N)c1C	0	22*	-8	i	proCasp7 act trip=-7;proCasp3 confirm=-1
CCOC(=O)C1CC(=O)c2cc(OC)c(OC)cc2C1 (stereo not given)	0	9	-2	+
CCCNC(=O)c1ccc2c(=O)c(O)c(-c3ccc(OC)cc3)[nH]c2c1	·	119*	-2	i	proCasp7 act trip=-2;proCasp3 confirm=1
COc1ccc(C(C(=O)NC2CCCC2)N(C(=O)c2snc(C(N)=O)c2N)c2ccccc2OC)cc1OC (stereo not given)	4	7	5	+
SMILES	KLK7 zymogen act	procasp3 activ	procasp7 counter	Neddyl block	others
COc1ccc(C2=C/C(=C\c3cccc(OC(C)=O)c3)C(=O)O2)cc1	0	35*	-13	i	proCasp7 act trip=-34;proCasp3 confirm=-13
COC(=O)c1cc(-c2cccc(OC(F)(F)F)c2)c(=O)n2c1CCC2	1	·	·	·
O=C(NCc1ccc(F)cc1)c1cc2c(cc1Cl)N1CCCCCC1=NS2(=O)=O	0	-3	-6	i
COC(=O)CSc1ncnc2c1cnn2Cc1ccccc1	-1	-6	1	i
CCCCCCCCN1[C@@H](CC(=O)O)c2ccc(C(F)(F)F)cc2S1(=O)=O	0	40*	-1	i	proCasp7 act trip=1;proCasp3 confirm=3
O=C(N/N=C/c1ccc(-c2ccccc2Cl)o1)c1ccccc1	0	25*	-24	i	proCasp7 act trip=-7;proCasp3 confirm=-5
CCOc1ccc2c(C)cc(=O)oc2c1OCC	8	-7	5	·
N#Cc1c(-c2ccccc2)cc2nc3ccccc3n2c1N	12	31*	14	·	proCasp7 act trip=-11;proCasp3 confirm=-14
COC(=O)C1=CN(CC2CCCO2)C=C(C(=O)OC)C1c1ccccc1C(F)(F)F (stereo not given)	-18	23*	15	i	proCasp7 act trip=-20;proCasp3 confirm=-11
C[C@H](CO)N1C[C@H](C)[C@@H](CN(C)S(C)(=O)=O)Oc2ccc(NC(=O)CCN3CCOCC3)cc2C1=O	1	-2	27*	i
O=c1[nH]c(N/N=C\c2ccc(F)cc2)nc2ccccc12	-34	30*	22	i	proCasp7 act trip=1;proCasp3 confirm=-1
CN1C(=O)c2cccc3c(S(=O)(=O)NCCc4ccccc4)ccc1c23	-2	3	-4	·
Cc1ccc(C)c(C(=O)COc2ncnc3ccccc23)c1	-1	48*	0	i	proCasp7 act trip=1;proCasp3 confirm=6
CC(OC(=O)c1cc(=O)[nH]c2ccccc12)C(=O)c1ccccc1 (stereo not given)	-20	22*	13	i	proCasp7 act trip=2;proCasp3 confirm=7
CCOC(=O)C1=C(C)N(CCC(=O)O)C(=O)NC1c1ccccc1Cl (stereo not given)	0	-8	-2	i
CCN1CCCC1CNC(=O)c1cc2cc(F)ccc2[nH]1 (stereo not given)	1	5	0	+
Cc1nn(-c2ccccc2)c2c1C(O)CC(C)(C)C2 (stereo not given)	0	5	17	i
CCCCCc1ccc(C(=O)CCC(=O)OCC(=O)N(CC)c2c(N)n(Cc3ccccc3)c(=O)[nH]c2=O)cc1	0	·	·	i
Cc1cc(C)c(C#N)c(SCC(=O)Nc2nnc(-c3ccccc3)s2)n1	-1	27*	22	i	proCasp7 act trip=2;proCasp3 confirm=1
Cc1cc(C)cc(C(=O)Nc2c3c(nn2C(C)(C)C)CS(=O)(=O)C3)c1	0	22*	2	i	proCasp7 act trip=0;proCasp3 confirm=5
Cc1nc2cc(C(F)(F)F)ccc2n1C1CCN(CC(=O)NC(C)(C)C)CC1	0	-7	-4	i
COc1ccc2c3c([nH]c2c1)C1CC2C(CC(O)C(OC)C2CO)CN1CC3 (stereo not given)	0	2	-4	·
CN(CCNC(=O)c1cc2c(=O)n(C)c3ccccc3c2n1C)Cc1ccccc1	0	7	6	i
CCCCOc1ccc(N=Cc2cccs2)cc1	0	6	-2	i
COc1ncc(-c2ccc(N3C(c4ccsc4)=Cc4ccccc4C3CC(C)=O)cc2)cn1 (stereo not given)	-29	·	·	i

Assay outcomes deposited in PubChem by several laboratories.
